Reference: article PMC7394305 (Journal for Immunotherapy of Cancer, 2020)
Read-outs that look alike come from different tables or passages of the source.

Assays:
OT-1 CD8+ T cells [1] = assay: CD103+ DC co-culture with OT-1 CD8+ T cells; assay type: cell-based, mouse
MCA205 tumors = MCA205 tumors in immunodeficient NSG mice; assay type: in vivo, mouse; conditions: AZD4635 and anti-PD-L1 (D265A)
In short: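 NSG mice got MCA205 cells sc (1×10^6 in PBS, right flank), with randomisation at 50–90 mm3. Treatment was oral test compound nanosuspension plus anti-PD-L1 (mIgG1 D265A, ip 10 mg/kg twice weekly). Tumor volume was measured twice weekly.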

MC38-OVA tumors [2] = assay: MC38-OVA syngeneic tumor model; assay type: in vivo, mouse
In short: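 C57BL/6 mice bore sc MC38-OVA (5×10^5 cells in PBS) and were randomised at 80–100 mm3. Anti-CD8 or rat IgG2b isotype was injected every 3 days. Mice also got oral test compound 50 mg/kg twice daily plus anti-PD-L1 10 mg/kg ip twice weekly. Tumor volume was tracked twice weekly.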

CD103+ DC [3] = assay: Pinocytosis assay; assay type: cell-based, mouse
In short: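 1e6 iDCs were incubated with Alexa 488–ovalbumin (50 µg/mL final) in complete T cell medium for 30 min at 37°C, with 4°C as negative control. Cells were washed twice in ice-cold DPBS, kept chilled and analysed by flow cytometry.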

MC38 tumors [4] = assay: Gene expression analysis of MC38 tumors; assay type: in vivo, mouse; conditions: 14 days treatment
In short: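 Mice bearing sc MC38 tumors were treated with test compound for 14 days. Tumor gene expression was profiled with the NanoString Mouse PanCancer Immune Profiling Panel.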

CD8+ T cells = assay: T cell IFNγ secretion assay; assay type: cell-based, mouse; conditions: for EC50: Mus musculus, T-cell
OT-1 CD8+ T cells [5] = assay: Ex vivo CD103+ DC isolation and OT-I T cell co-culture; assay type: in vivo, mouse; conditions: CD103+ DC from TdLN of MC38-OVA mice
CD103+ DC [6] = assay: CD103+ DC mouse bone marrow differentiation cultures; assay type: cell-based
monocyte-derived DCs = assay: Antigen-specific priming of HLA-A*0201 Melan-A CD8+ T cells; assay type: cell-based, human
MC38-OVA tumors [7] = assay: Ex vivo stimulation cytokine flow cytometry of MC38-OVA tumors; assay type: in vivo, mouse; conditions: for IFN-γ, TNF-α, IL-2, granzyme B and CD107a on CD8+ T cells: PMA/ionomycin ex vivo stimulation
In short: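 Dissociated MC38-OVA tumor cells were plated at 2–4e5 live cells/well in complete T cell medium. […] CD8+ T and NK cell cytokines and CD107a were then read by flow cytometry.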

CD103+ DC [8] = assay: Analysis of antigen presentation; assay type: cell-based, mouse
MC38 tumors [9] = assay: Tumor immunophenotyping flow cytometry of MC38 tumors; assay type: in vivo, mouse
tumor draining LN cells = assay: ELISpot assay of tumor draining lymph node cells; assay type: in vivo, mouse; conditions: combination with anti-PD-L1; MC38-OVA tumor-bearing mice
F4/80+ macrophages = assay: Mouse macrophage assay; assay type: cell-based; conditions: 10 µM NECA
[10] = AZD4635 + NECA, dead MC38-OVA tumor cells
[11] = whole ovalbumin protein, AZD4635+NECA
[12] = 5 μM NECA, dead MC38-OVA tumor cells
[13] = DC differentiated with 5 µM NECA, loaded with SIINFEKL peptide

Cc1cc(-c2nnc(N)nc2-c2ccc(F)cc2)cc(Cl)n1 [AZD4635]
restoration of CD107a and IFN-γ (OT-1 CD8+ T cells [1]; AZD4635 + NECA, SIINFEKL peptide): comparable to untreated cells | CD107a response relative to responses elicited by untreated cells (OT-1 CD8+ T cells [1]; [10]): 87% | IFN-γ response compared with untreated cells (OT-1 CD8+ T cells [1]; [10]): not statistically different | antitumor activity in immunodeficient mice (MCA205 tumors): completely abrogated | tumor efficacy of combination (MC38-OVA tumors [2]; AZD4635 50 mg/kg twice daily with αPD-L1 10 mg/kg): appreciable beneficial combination effect | antitumor activity after depletion of CD8 T cells (MC38-OVA tumors [2]; AZD4635+PD-L1 treatments, antimouse CD8 antibody): completely abrogated | rescue of fluorescent OVA uptake (CD103+ DC [3]; AZD4635 3 µM with NECA): almost to levels in untreated control | expression of genes associated with immune activation relative to vehicle (MC38 tumors [4]): upregulated expression | EC50 (CD8+ T cells; read-out: EC50 restoration of IFN-γ secretion, 0.1 µM NECA): 53 nM | EC50 (CD8+ T cells; read-out: EC50 restoration of IFN-γ secretion, 1 µM NECA): 598 nM | restoration of IFN-γ secretion (CD8+ T cells; in presence of NECA): back to baseline levels | proliferation of OT-1 CD8+ T cells (OT-1 CD8+ T cells [5]; anti-PD-L1+AZD4635 combination): 53% | proliferation of OT-1 CD8+ T cells (OT-1 CD8+ T cells [5]; single agent, vehicle 5.8%): 28% | differentiation into CD103+ DC (CD103+ DC [6]; 3 µM AZD4635 then NECA): able to differentiate into CD103^+ DC efficiently | Melan-A26-35 tetramer positive CD8+ T cells (monocyte-derived DCs; 5 µM NECA, AZD4635 3 µM where given, tabulated, 4 donors, no NECA 32%): 16% | NK cell IFN-γ production (MC38-OVA tumors [7]; combination with anti-PD-L1): minimal increase | NK cell TNF-α production and CD107a expression (MC38-OVA tumors [7]; combination with anti-PD-L1): strong increase | IFN-γ, TNF-α, IL-2, granzyme B and CD107a on CD8+ T cells (MC38-OVA tumors [7]; combination with anti-PD-L1): most significantly increased | IFN-γ, TNF-α, IL-2, granzyme B and CD107a on CD8+ T cells (MC38-OVA tumors [7]; single agent): all enhanced | rescue of antigen presentation compared with NECA treatment (CD103+ DC [8]; SIINFEKL pulsed cultures, AZD4635 3 µM + NECA): twofold | antigen presentation level versus untreated CD103+ DCs (CD103+ DC [8]; [11]): restored to a level comparable to untreated | increase of antigen presentation compared with NECA (CD103+ DC [8]; [11]): nearly fivefold | MHCII and CD86 expression on CD11c+ DCs and F4/80+ macrophages (MC38 tumors [9]; 14 days, single agent): increased expression | intratumoral frequencies of DCs and macrophages (MC38 tumors [9]; 14 days, single agent): did not increase | frequency of infiltrating CD8+ cytotoxic lymphocytes compared with vehicle (MC38 tumors [9]; in combination with anti-PD-L1): significantly increased | IFN-γ response to OVA and p15E peptides (tumor draining LN cells): Strong activation of IFN-γ

CCNC(=O)[C@H]1O[C@@H](n2cnc3c(N)ncnc32)[C@H](O)[C@@H]1O [NECA, 5′-(N-ethylcarboxamido) adenosine]
reduction of CD107a response (OT-1 CD8+ T cells [1]; [12]): 75% | reduction of IFN-γ response (OT-1 CD8+ T cells [1]; [12]): 75% | reduction of CD107a expression by OT-1 CD8+ T cells (OT-1 CD8+ T cells [1]; [13]): 72% | reduction of IFN-γ secretion by OT-1 CD8+ T cells (OT-1 CD8+ T cells [1]; [13]): 60% | reduction of fluorescent OVA uptake (CD103+ DC [3]; NECA 5 µM): ~50% | suppression of IFN-γ secretion (CD8+ T cells; 1 µM NECA, CD3/CD28 beads): 80% | CD103+ cells (CD103+ DC [6]; 5 µM NECA, untreated 80%): 57% | Melan-A26-35 tetramer positive CD8+ T cells (monocyte-derived DCs): 2.5% | reduction of cross-priming function of DCs (monocyte-derived DCs; 5 µM NECA): greater than 90% | antigen presentation compared with untreated CD103+ DC (CD103+ DC [8]; SIINFEKL pulsed cultures, NECA 5 µM): less than a third | antigen presentation compared with untreated cells (CD103+ DC [8]; whole ovalbumin protein, NECA 5 µM): a log-fold reduced | suppression of MHCII expression relative to DMSO-treated controls (F4/80+ macrophages): > 90%
